The values below come from ChEMBL document CHEMBL1143895, “Core-modified porphyrins. Part 6: Effects of lipophilicity and core structures on physicochemical and biological properties in vitro” (Bioorg Med Chem, 2008).

Series [1] in a line: Lipophilicity, log D at pH 7.4. In kind it is physicochemical. The conditions noted are these: buffer. In outline: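 Shake-flask method: porphyrin dissolved in equal volumes of n-octanol and pH 7.4 phosphate buffer, sonicated 30 min, left to settle 4 h. Each phase measured by UV-vis absorbance and reported as log D7.4.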
Series [2] has as its system R3230AC. As to the kind of experiment: Cytotoxicity in rat R3230AC cells irradiated with 10.8J/cm^2 of water filtered halogen light after 24 hrs by MTT assay. The conditions noted are these: light or radiation study. Type of series: functional, cell-based. In a few lines: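 R3230AC rodent mammary adenocarcinoma cells in α-MEM with 10% bovine growth serum, seeded 1.0–1.5×10^4 cells/well and grown 24 h at 37 °C, 5% CO2. Porphyrin in complete medium for 24 h, rinsed with saline, then irradiated 1 h in clear serum-free medium with water-filtered halogen light (400–850 nm, 3 mW/cm², 10.8 J/cm²). Given complete medium, 24 h dark, then MTT vs light-only controls. IC50 from Hill fit; ≥3 experiments in duplicate.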
A general note: Tetrazolium assays rely on reduction of a dye to a coloured formazan, in cell work by metabolically active cells.

Series [3] can be described thus: Singlet oxygen generation assessed as DPBF oxidation at 1 uM. Type of series: functional. In outline:
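DPBF consumption by singlet oxygen from the irradiated porphyrin, with stirring under 3 mW/cm² light. UV absorbance of DPBF read every 2 min up to 10 min, expressed as percent DPBF oxidized.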

The test system of series [4] is R3230AC. As to the kind of experiment: Cytotoxicity in rat R3230AC cells under dark condition upto 10 uM after 24 hrs by MTT assay. In kind it is functional, cell-based. In a few lines:
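Dark toxicity in R3230AC cells, seeded 1.0–1.5×10^4 cells/well and grown 24 h at 37 °C, 5% CO2. Porphyrin up to 10 μM in complete medium for 24 h, rinsed with saline. Cells held 1 h in the dark in clear serum-free medium, then 24 h in complete medium before MTT, read as percent of untreated dark controls.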

Series [5] concerns R3230AC. As to the kind of experiment: Drug uptake in rat R3230AC assessed as intracellular accumulation per cell at 10 uM after 24 hrs. In kind it is ADME, cell-based. In outline:
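R3230AC cells seeded 2.0–3.0×10^4/well and grown 24 h. Porphyrin from a 2 mM DMSO stock, diluted in complete medium to 10 μM final, 24 h at 37 °C. Monolayer rinsed twice with 0.9% NaCl and lysed in DMSO. Porphyrin fluorescence read and converted through a DMSO standard curve to fmol/cell. Mean with SEM.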

pIC50: −log10 of the molar value.

`O=C(O)COc1ccc(-c2c3nc(c(-c4ccccc4)c4ccc(s4)c(-c4ccccc4)c4nc(c(-c5ccc(OCC(=O)O)cc5)c5ccc2s5)[C@H](O)[C@@H]4O)C=C3)cc1`: the pH-dependent lipophilicity (logD) (in general, the decadic logarithm of the distribution of all forms, ionised or not, between an organic phase and buffer at a given pH) in series [1] was -0.5. Further, the negative-log IC50 (pIC50) – broadly, the IC50 on a negative log10 scale, so that one unit is a factor of ten – in the series with R3230AC [2] is 5.59. Also, the Activity is 62% in series [3] and “Not toxic” with R3230AC [4]. Besides, the Drug uptake with R3230AC [5] came out at 0.11 fmol.
Consider `O=C(O)COc1ccc(-c2c3nc(c(-c4ccc(F)cc4)c4ccc(s4)c(-c4ccc(F)cc4)c4nc(c(-c5ccc(F)cc5)c5ccc2s5)C=C4)C=C3)cc1`, for which the pH-dependent lipophilicity (logD) in series [1] came to 1.8. In the series on R3230AC [2], this molecule had a pIC50 of 6.42. For the same molecule, the Activity in series [3] is 75%; in the series on R3230AC [4] it was “Not toxic”. For the same molecule, in the series with R3230AC [5], the Drug uptake turned out to be 0.33 fmol.
In series [1], `O=C(O)COc1ccc(-c2c3nc(c(-c4ccccc4)c4ccc(s4)c(-c4ccccc4)c4nc(c(-c5ccccc5)c5ccc2s5)C=C4)C=C3)cc1` had a logD of 1.6. In addition, the pIC50 in the series on R3230AC [2] is 6.59. The values for the Activity (in series [3]; in the series with R3230AC [4]) were 78% and “Not toxic”, respectively. Moreover, the Drug uptake in the series on R3230AC [5] was 0.31 fmol.
`O=S(=O)([O-])c1ccc(-c2c3nc(c(-c4ccc(F)cc4)c4ccc(s4)c(-c4ccc(F)cc4)c4nc(c(-c5ccc(F)cc5)c5ccc2s5)C=C4)C=C3)cc1.[Na+]` returned a log distribution coefficient (logD) in series [1] of 0.8. This molecule also had a pIC50 in the series with R3230AC [2] of 6.11. The results for the Activity (in series [3]; in the series on R3230AC [4]) were 64% and “Not toxic”, respectively. Further, in the series with R3230AC [5], the Drug uptake is listed as 0.3 fmol.
The molecule `CC(C)(C)c1ccc(-c2c3nc(c(-c4ccc(OCC(=O)O)cc4)c4ccc(s4)c(-c4ccccc4)c4nc(c(-c5ccccc5)c5ccc2s5)C=C4)C=C3)cc1` returned a logD in series [1] above 2. In the series with R3230AC [2], this molecule showed a pIC50 of 6.23. The values for the Activity (in series [3]; in the series with R3230AC [4]) were 75% and “Not toxic”, respectively. Further, the Drug uptake with R3230AC [5] was determined as 0.46 fmol.
In series [1], `O=C(O)COc1c(OCC(=O)O)c2cc3nc(c(-c4ccccc4)c4ccc([nH]4)c(-c4ccccc4)c4nc(cc1s2)C=C4)C=C3` [THIAPORPHYRIN] came in with a logD of 0.8. This molecule had a negative logarithm of the IC50 (pIC50) with R3230AC [2] of 5.64. Further, the values for the Activity (in series [3]; with R3230AC [4]) were 48% and “Not toxic”, respectively. Moreover, in the series on R3230AC [5], the Drug uptake worked out at 0.16 fmol.
On to `O=C(O)COc1ccc(-c2c3nc(c(-c4ccccc4)c4ccc(s4)c(-c4ccccc4)c4nc(c(-c5ccc(OCC(=O)O)cc5)c5ccc2s5)C=C4)C=C3)cc1`, for which the logD in series [1] is 0.1. Besides, the negative-log IC50 (pIC50) with R3230AC [2] is 6.89. In addition, the Activity was 68% in series [3] and “Not toxic” in the series with R3230AC [4]. For the same molecule, in the series with R3230AC [5], the Drug uptake is reported as 0.59 fmol.
As to `O[C@@H]1c2nc(c(-c3ccccc3)c3ccc(s3)c(-c3ccccc3)c3nc(c(-c4ccccc4)c4ccc(s4)c2-c2ccccc2)C=C3)[C@@H]1O`, the log distribution coefficient (logD) in series [1] is above 2. Moreover, in the series with R3230AC [2], the pIC50 is 6.74. Moreover, the Activity was 78% in series [3] and “Not toxic” in the series with R3230AC [4]. The Drug uptake in the series on R3230AC [5] turned out to be 4.5 fmol.
